One data set concerns Cryptococcus neoformans. The experiment in a line: Antimicrobial activity against Cryptococcus neoformans ATCC 52657. It counts as functional. The method, boiled down: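 Grown in mycophil broth 72 h, hemocytometer-counted, diluted to 200,000 CFU/mL. Exposed to diluted samples in 96-well plates, maximum final 50 µg/mL (DMSO up to 2.5%), incubated 30 °C. A630 readout. MIC is the lowest concentration inhibiting 80% of growth versus controls; IC50 read from concentration versus % growth graphs.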

In another data set the test system is Aspergillus fumigatus. The data set can be described thus: Antimicrobial activity against Aspergillus fumigatus ATCC 26934. It counts as functional. The essentials: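 Aspergillus fumigatus spores released by scraping a slant, used on assay day, in mycophil broth. Broth microdilution in 96-well plates, highest final DMSO 2.5%, incubated at 30 °C. Growth read as absorbance at 630 nm versus controls. MIC is the lowest tested concentration giving 80% growth inhibition; IC50 (50% inhibition) comes from concentration versus % growth plots.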

The test system of the next data set is Candida albicans. The data set can be described thus: Antimicrobial activity against Candida albicans B311. The class given is functional. The essentials:
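Cultured in Sabouraud dextrose broth 24 h, counted by hemocytometer, diluted to 10,000 CFU/mL. Added to serially diluted samples in 96-well plates, top final concentration 50 µg/mL (≤2.5% DMSO), incubated 37 °C. Growth by A630. MIC is the lowest concentration giving 80% inhibition against controls; IC50 from concentration versus % growth plots.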

The nature of data set [1]: Cytotoxicity against human SK-MEL cells assessed as cell growth inhibition after 48 hrs by neutral red dye based assay. The class given is functional. The essentials:
(§1)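 Cells kept in RPMI-1640 with 10% bovine serum and 60 µg/mL amikacin, 37 °C, 5% CO2. Seeded at 25,000 cells/well, left 24 h to adhere. Samples diluted in RPMI added, highest final concentration 10 µg/mL. Growth measured by neutral red uptake after 48 h exposure.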

Data set [2] can be described thus: Cytotoxicity against human BT549 cells assessed as cell growth inhibition after 48 hrs by neutral red dye based assay. The class given is functional. The settings on record: BT-549, 48 h. The method, boiled down: as §1
A short description of data set [3]: Cytotoxicity against African green monkey Vero cells assessed as cell growth inhibition after 48 hrs by neutral red dye based assay. The class given is toxicity, Chlorocebus sabaeus. The essentials:
as §1

A short description of data set [4]: Cytotoxicity against human KB cells assessed as cell growth inhibition after 48 hrs by neutral red dye based assay. The class given is functional. The method, boiled down:
as §1

Data set [5] in a line: Cytotoxicity against human SKOV3 cells assessed as cell growth inhibition after 48 hrs by neutral red dye based assay. The class given is functional. The note with it: SK-OV-3, 48 h. The method, boiled down: as §1
In a further data set the target is T1, DNA topoisomerase 1 (Homo sapiens, UniProt P11387).
T1 sequence (P11387 whole entry): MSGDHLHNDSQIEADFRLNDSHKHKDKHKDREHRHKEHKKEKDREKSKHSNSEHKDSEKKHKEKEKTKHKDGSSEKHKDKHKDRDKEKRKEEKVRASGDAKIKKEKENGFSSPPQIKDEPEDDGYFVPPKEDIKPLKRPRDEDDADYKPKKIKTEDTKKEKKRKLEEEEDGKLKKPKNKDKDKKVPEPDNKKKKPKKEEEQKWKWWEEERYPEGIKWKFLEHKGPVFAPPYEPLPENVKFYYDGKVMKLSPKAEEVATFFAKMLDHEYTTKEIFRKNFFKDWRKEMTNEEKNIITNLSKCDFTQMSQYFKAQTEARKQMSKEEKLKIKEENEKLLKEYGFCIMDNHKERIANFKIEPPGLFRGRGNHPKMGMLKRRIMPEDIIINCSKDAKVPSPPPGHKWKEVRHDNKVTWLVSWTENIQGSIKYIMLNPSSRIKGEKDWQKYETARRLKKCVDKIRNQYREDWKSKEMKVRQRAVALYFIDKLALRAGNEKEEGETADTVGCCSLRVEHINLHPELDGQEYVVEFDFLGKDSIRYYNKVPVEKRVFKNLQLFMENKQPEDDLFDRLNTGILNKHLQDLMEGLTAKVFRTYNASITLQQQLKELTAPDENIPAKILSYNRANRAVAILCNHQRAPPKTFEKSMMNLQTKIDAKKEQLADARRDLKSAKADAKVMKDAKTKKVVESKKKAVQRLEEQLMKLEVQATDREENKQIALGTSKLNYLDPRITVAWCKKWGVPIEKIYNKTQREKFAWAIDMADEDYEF
The experiment in a line: Inhibition of human DNA topoisomerase 1 using pHOT1 as substrate after 30 mins by agarose gel electrophoresis. The method, boiled down: (§2)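 Relaxation of supercoiled to relaxed DNA by TopoI measured with a commercial TopoI drug kit following kit protocol. IC50 calculated from dose-response curves of % inhibition versus concentration.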

A further data set deals with Pseudomonas aeruginosa. The experiment in a line: Antimicrobial activity against Pseudomonas aeruginosa ATCC 15442. It counts as functional. The method, boiled down:
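Pseudomonas grown 24 h in trypticase soy broth, diluted 1:50. Combined with diluted samples in 96-well plates, top final concentration 50 µg/mL (≤2.5% DMSO), 37 °C incubation. Growth read at 630 nm. MIC is the lowest tested concentration inhibiting 80% of growth versus controls; IC50 from concentration versus % growth graphs.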

Data set [6] relates to Staphylococcus aureus. The data set can be described thus: Antimicrobial activity against methicillin-resistant Staphylococcus aureus. The class given is functional. The essentials: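 MRSA precultured 24 h, diluted 1:50 in broth, added to serially diluted samples in 96-well plates (highest final DMSO 2.5%), incubated at 37 °C. Growth measured as absorbance at 630 nm versus controls. MIC is the lowest concentration giving 80% inhibition; IC50 (50% inhibition) is read from concentration versus % growth plots.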

A short description of data set [7]: Inhibition of Candida albicans DNA topoisomerase 1 using pHOT1 as substrate after 30 mins by agarose gel electrophoresis. The essentials: as §2
Data set [8] has as its system Mycobacterium intracellulare. The data set can be described thus: Antimicrobial activity against Mycobacterium intracellulare ATCC 23068. The class given is functional. The method, boiled down:
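Mycobacterium grown 72 h in Middlebrook medium with OADC supplement, diluted 1:30 in broth. Incubated at 37 °C with diluted samples in 96-well plates, highest final 50 µg/mL, DMSO at most 2.5%. Absorbance at 630 nm. MIC = lowest concentration with 80% growth inhibition relative to controls; IC50 from concentration versus % growth plots.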

Data set [9] deals with Staphylococcus aureus. The experiment in a line: Antimicrobial activity against Staphylococcus aureus ATCC 6538. It counts as functional. The method, boiled down:
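Staphylococcus aureus grown 24 h in Eugon broth, diluted 1:50 in broth, added to serially diluted samples in 96-well plates (highest final DMSO 2.5%), incubated at 37 °C. Growth measured at 630 nm versus controls. MIC is the lowest concentration inhibiting 80% of growth; IC50 (50% inhibition) comes from concentration versus % growth plots.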

In another data set the test system is Plasmodium falciparum. The data set can be described thus: Antimalarial activity against Plasmodium falciparum D6 infected in RBC after 48 hrs by lactate dehydrogenase assay. The class given is functional. The note with it: D6, 48 h. The method, boiled down:
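Parasites grown in A+ human erythrocytes in RPMI 1640 with 10% A+ human serum, 25 mM HEPES, 27 mM bicarbonate, 60 µg/mL amikacin, 37 °C under 90% N2/5% O2/5% CO2. Infected cells exposed 48 h in microtiter wells, highest concentration 4.8 µg/mL. Growth read by Malstat reagent (parasite LDH) with nitro blue tetrazolium reduction, absorbance 630 nm.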

Data set [10] can be described thus: Selectivity index, ratio of IC50 for human DNA topoisomerase 1 to IC50 for Candida albicans DNA topoisomerase 1.

≈ marks a conversion by molar mass, not a printed value.

Consider `C[C@@H]1[C@H](O)[C@@H](C)/C=C/C=C/C=C/C=C/C=C/C=C/C=C/[C@H](O[C@@H]2O[C@H](C)[C@@H](O)[C@H](N)[C@@H]2O)C[C@@H]2O[C@](O)(C[C@@H](O)C[C@@H](O)[C@H](O)CC[C@@H](O)C[C@@H](O)CC(=O)O[C@H]1C)C[C@H](O)[C@H]2C(=O)O` [AMPHOTERICIN B], for which the MIC80 with Cryptococcus neoformans is 0.078 µg/mL (≈ 0.0844 µM); in the data set on Aspergillus fumigatus, 1.25 µg/mL (≈ 1.35 µM); with Candida albicans, 0.156 µg/mL (≈ 0.169 µM).
Regarding `COc1cccc2c1C(=O)c1c(O)c3c(c(O)c1C2=O)C[C@@](O)(C(=O)CO)C[C@@H]3O[C@H]1C[C@H](N)[C@H](O)[C@H](C)O1` [DOXORUBICIN], the half-maximal inhibitory concentration (IC50) in data set [1] stood at 1.11 µg/mL (≈ 2.04 µM); in data set [2], 1.35 µg/mL (≈ 2.48 µM); in data set [4], 1.59 µg/mL (≈ 2.93 µM); in data set [5] it was 1.3 µg/mL (≈ 2.39 µM). The IC50 at 48 h in data set [3] was above 10 µg/mL.
For `CC[n+]1c2c3c(nc(-c4ccccc4)cc3c3ccccc31)-c1ccccc1-2.[Br-]`, the IC50 against DNA topoisomerase 1 is below 13.7 µM; with Cryptococcus neoformans, 0.17 µg/mL; with Pseudomonas aeruginosa, 2 µg/mL; in [1], 1.3 µg/mL; with Staphylococcus aureus [6], 2 µg/mL; in [7], below 6 µg/mL. Moreover, the IC50 came to 8 µg/mL in data set [2]; 0.04 µg/mL in the data set on Candida albicans; 2 µg/mL in the data set on Staphylococcus aureus [9]; 6.5 µg/mL in data set [4]; 4 µg/mL in data set [5]. For the same molecule, the values for the MIC80 (against Cryptococcus neoformans; in [8]; in the data set on Candida albicans) were 0.39 µg/mL, 10 µg/mL and 0.098 µg/mL, respectively. Also, the IC50 at 48 h in data set [3] was determined as 7.8 µg/mL.
Turning to `NC(=O)C[n+]1ccc2ccnc3c2c1-c1ccccc1-3.[Br-]`, the IC50 with Cryptococcus neoformans was 30 µg/mL; in [1], 6.5 µg/mL; in the data set on Plasmodium falciparum, 0.09 µg/mL; in [5], above 10 µg/mL. The MIC80 in the data set with Cryptococcus neoformans was 50 µg/mL. Also, the IC50 at 48 h in data set [3] was above 10 µg/mL.
With `FC(F)(F)c1ccc(C[n+]2ccc3ccnc4c3c2-c2ccccc2-4)cc1.[Br-]`, the 50% inhibitory concentration (IC50) is 69.9 µM on DNA topoisomerase 1; 0.57 µg/mL in the data set with Cryptococcus neoformans; 27 µg/mL with Pseudomonas aeruginosa; 0.78 µg/mL in [1]; 30 µg/mL in data set [7]; 0.0085 µg/mL in the data set on Plasmodium falciparum. Moreover, the half-inhibitory concentration (IC50) in data set [2] was 0.79 µg/mL; in the data set on Candida albicans, 6.5 µg/mL; with Staphylococcus aureus [9], 30 µg/mL; in data set [4], 0.54 µg/mL; in [5], 0.08 µg/mL. For the same molecule, the values for the MIC80 (against Cryptococcus neoformans; in [8]; in the data set with Candida albicans) were 3.12 µg/mL, 50 µg/mL and 12.5 µg/mL, respectively. Besides, in [10], the Ratio IC50 is 0.97. Also, the IC50 at 48 h in data set [3] worked out at 6.4 µg/mL.
Turning to `c1ccc2c(c1)-c1nccc3ccnc-2c13` [EUPOLAURIDINE], the IC50 at DNA topoisomerase 1 is 20.6 µM; in the data set with Cryptococcus neoformans, 4.8 µg/mL (≈ 23.5 µM); in the data set on Pseudomonas aeruginosa, 5 µg/mL (≈ 24.5 µM); in [7], 6.5 µg/mL (≈ 31.8 µM); in the data set with Candida albicans it was 5.25 µg/mL (≈ 25.7 µM); in data set [5], above 10 µg/mL. The MIC80 with Cryptococcus neoformans was 25 µg/mL (≈ 122 µM); with Aspergillus fumigatus it was 2 µg/mL (≈ 9.79 µM); with Candida albicans it was 12.5 µg/mL (≈ 61.2 µM). Further, the Ratio IC50 in data set [10] was determined as 1.55. Moreover, the IC50 at 48 h in data set [3] was above 10 µg/mL.

The record behind these values is ChEMBL document CHEMBL3865847, “The synthesis and biological evaluation of alkyl and benzyl naphthyridinium analogs of eupolauridine as potential antimicrobial and cytotoxic agents” (Bioorg Med Chem, 2016).
